This is an account of results in ChEMBL document CHEMBL1152183, “Structure-activity relationships of 3-substituted N-benzhydryl-nortropane analogs as nociceptin receptor ligands for the treatment of cough” (Bioorg Med Chem Lett, 2008).

Assay [1] has as its target T1, Nociceptin receptor (Homo sapiens, UniProt P41146). The experiment in a line: Displacement of [125I][Tyr14]nociceptin FQ from human cloned nociceptin receptor expressed in CHO cells. In kind it is cell-based. A digest of the protocol:
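Competition binding on CHO cell membranes expressing cloned human nociceptin receptor, radioligand [125I][Tyr14]nociceptin FQ; Ki determined from dose–response curves.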

In the next assay the target is Mu-type opioid receptor (Homo sapiens, UniProt P35372). Briefly: Displacement of [3H]diprenorphine from human mu opioid receptor expressed in CHO cells. In kind it is cell-based. A digest of the protocol: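 CHO cell membranes expressing human opioid receptor; [3H]-diprenorphine as radioligand; Ki determined from dose–response curves.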
On the technique in general: Displacement assays read how much labelled ligand stays bound in the presence of the test substance.

Assay [2] deals with T1, Nociceptin receptor. The experiment in a line: Agonist activity at human cloned nociceptin receptor expressed in CHO cells assessed as stimulation of [35S]GTPgammaS binding. Format: functional, cell-based. A digest of the protocol: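 Membranes from cells transfected with nociceptin receptor; agonism measured as enhancement of [35S]GTPγS binding in presence of GDP; EC50 derived.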
A general note: GTPγS resists hydrolysis and so accumulates on activated G proteins.

Assay [3] has as its target T1, Nociceptin receptor. Briefly: Agonist activity at human cloned nociceptin receptor expressed in CHO cells assessed as stimulation of [35S]GTPgammaS binding at 10 uM. In kind it is functional, cell-based.
In assay [4] the test system is Cavia porcellus. Briefly: Antitussive activity in guinea pig assessed as suppression of capsaicin-induced cough at 0.3 mg/kg, po. In kind it is functional.
The species named for assay [5] is Homo sapiens. The experiment in a line: Selectivity for human cloned nociceptin receptor over human mu opioid receptor.
For assay [6], the species on record is Homo sapiens. The experiment in a line: Selectivity for human cloned nociceptin receptor over human delta opioid receptor.
The species entered for assay [7] is Homo sapiens. The experiment in a line: Selectivity for human cloned nociceptin receptor over human kappa opioid receptor.
The species entered for assay [8] is Cavia porcellus. Briefly: Antitussive activity in guinea pig assessed as suppression of capsaicin-induced cough after 2 hrs. Format: functional. A digest of the protocol: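 Guinea pig capsaicin-induced cough model; oral dosing; cough suppression read 2 h after dosing relative to placebo; ED50 derived.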
For assay [9], the target named is T1, Nociceptin receptor. Briefly: Agonist activity at human cloned nociceptin receptor expressed in CHO cells assessed as stimulation of [35S]GTPgammaS binding at 5.5 uM. Format: functional, cell-based.

Sequence of Mu-type opioid receptor (P35372 whole entry): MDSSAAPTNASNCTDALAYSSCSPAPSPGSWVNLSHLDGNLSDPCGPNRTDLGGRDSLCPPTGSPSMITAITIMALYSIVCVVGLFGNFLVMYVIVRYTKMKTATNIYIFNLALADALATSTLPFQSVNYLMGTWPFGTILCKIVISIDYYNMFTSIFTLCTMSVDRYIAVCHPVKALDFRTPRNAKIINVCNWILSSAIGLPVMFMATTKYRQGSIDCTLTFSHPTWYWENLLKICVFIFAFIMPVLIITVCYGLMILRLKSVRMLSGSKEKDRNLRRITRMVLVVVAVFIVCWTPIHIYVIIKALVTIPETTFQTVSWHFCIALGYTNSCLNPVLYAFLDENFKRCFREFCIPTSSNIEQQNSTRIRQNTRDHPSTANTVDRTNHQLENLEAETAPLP
T1 sequence (P41146 whole entry): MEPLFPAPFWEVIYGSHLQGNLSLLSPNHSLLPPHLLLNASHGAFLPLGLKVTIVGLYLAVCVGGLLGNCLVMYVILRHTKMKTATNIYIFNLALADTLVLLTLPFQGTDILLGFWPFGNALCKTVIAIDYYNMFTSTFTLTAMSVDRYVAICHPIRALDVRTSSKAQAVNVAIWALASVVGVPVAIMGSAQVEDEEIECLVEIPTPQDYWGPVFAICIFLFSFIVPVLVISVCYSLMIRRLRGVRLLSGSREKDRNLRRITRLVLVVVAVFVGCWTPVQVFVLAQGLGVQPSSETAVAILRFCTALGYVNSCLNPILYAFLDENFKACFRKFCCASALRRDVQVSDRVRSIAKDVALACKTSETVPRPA

What is called Ki is the equilibrium dissociation constant of an inhibitor or competing ligand from its target. A higher Ki goes with weaker binding. With `CN(C)C[C@@]1(c2cccc(F)n2)C[C@H]2CC[C@@H](C1)N2C(c1ccccc1Cl)c1ccccc1Cl`, the Ki turned out to be 104 nM on Nociceptin receptor [1] and 3980 nM on Mu-type opioid receptor.
The corresponding values for `COc1ccc([C@]2(CNC(C)=O)C[C@H]3CC[C@@H](C2)N3C(c2ccccc2Cl)c2ccccc2Cl)nc1` are 62 nM and 3450 nM.
Consider `CNC[C@@]1(c2ccccc2)C[C@H]2CC[C@@H](C1)N2C(c1ccccc1Cl)c1ccccc1Cl`, for which the Ki came to 10 nM at Nociceptin receptor [1] and 566 nM on Mu-type opioid receptor.
For `Cc1ccc2c(c1)[C@]1(CN2)C[C@H]2CC[C@@H](C1)N2C(c1ccccc1Cl)c1ccccc1Cl`, the Ki is 74 nM at Nociceptin receptor [1] and 998 nM on Mu-type opioid receptor.
For `CCNC[C@@]1(c2cccc(OC)n2)C[C@H]2CC[C@@H](C1)N2C(c1ccccc1Cl)c1ccccc1Cl`, in that order: 20 nM and 442 nM.
In the case of `COc1cccc([C@]2(CNC(C)=O)C[C@H]3CC[C@@H](C2)N3C(c2ccccc2Cl)c2ccccc2Cl)n1`, the Ki on Nociceptin receptor [1] is 4 nM; on Mu-type opioid receptor it was 251 nM.
At Nociceptin receptor [1], `CCNC[C@]1(Cc2ccccc2)C[C@H]2CC[C@@H](C1)N2C(c1ccccc1Cl)c1ccccc1Cl` showed a Ki of 39 nM.
For `COC(=O)NC[C@@]1(c2ccccc2)C[C@H]2CC[C@@H](C1)N2C(c1ccccc1Cl)c1ccccc1Cl`, the Ki at Nociceptin receptor [1] amounted to 20 nM; at Mu-type opioid receptor it was 905 nM.
`CC(=O)NC[C@@]1(c2cccnc2)C[C@H]2CC[C@@H](C1)N2C(c1ccccc1Cl)c1ccccc1Cl`: on Nociceptin receptor [1], the Ki came to 35 nM.
The term EC50 denotes the concentration giving half of the maximal effect. `CC(=O)NC[C@@]1(Cc2ccc(F)cc2)C[C@H]2CC[C@@H](C1)N2C(c1ccccc1Cl)c1ccccc1Cl`: the Ki at Nociceptin receptor [1] is 15 nM; at Mu-type opioid receptor, 782 nM. Further, at Nociceptin receptor [2], the EC50 came out at 129 nM. Also, the values for the Activity on Nociceptin receptor [3] and with Cavia porcellus [4] were 124% and 23%, respectively.
Turning to `CC(=O)NC[C@@]1(c2ncccc2CN2CCCCC2)C[C@H]2CC[C@@H](C1)N2C(c1ccccc1Cl)c1ccccc1Cl`, the Ki on Nociceptin receptor [1] turned out to be 670 nM; on Mu-type opioid receptor, 758 nM.
Consider `O=C1CCCN1C[C@@]1(c2ccccc2)C[C@H]2CC[C@@H](C1)N2C(c1ccccc1Cl)c1ccccc1Cl`, for which the Ki on Nociceptin receptor [1] was 68 nM.
Take `CN(C)C[C@@]1(c2ccccn2)C[C@H]2CC[C@@H](C1)N2C(c1ccccc1Cl)c1ccccc1Cl`: the Ki at Nociceptin receptor [1] stood at 7 nM; on Mu-type opioid receptor it was 785 nM. For the same molecule, the fold change (FC) in the assay listed under Homo sapiens [5] came to 75. Also, on Nociceptin receptor [2], the EC50 was 156 nM.
Take `CC(=O)NC[C@@]1(c2cccc(F)n2)C[C@H]2CC[C@@H](C1)N2C(c1ccccc1Cl)c1ccccc1Cl`: the Ki worked out at 24 nM at Nociceptin receptor [1] and 1280 nM on Mu-type opioid receptor.
At Nociceptin receptor [1], `NC[C@@]1(C2CCCCN2)C[C@H]2CC[C@@H](C1)N2C(c1ccccc1Cl)c1ccccc1Cl` (stereo not given in full) yielded a Ki of 17 nM.
As for `Clc1ccccc1C(c1ccccc1Cl)N1[C@@H]2CC[C@H]1C[C@](CN1CCCC1)(c1ccccc1)C2`, the Ki on Nociceptin receptor [1] turned out to be 70 nM; at Mu-type opioid receptor, 4170 nM.
The corresponding values for `Clc1ccccc1C(c1ccccc1Cl)N1[C@@H]2CC[C@H]1C[C@@]1(CNc3ccccc31)C2` are 50 nM and 1200 nM.
For the molecule `NC[C@@]1(c2ccccn2)C[C@H]2CC[C@@H](C1)N2C(c1ccccc1Cl)c1ccccc1Cl`, the Ki was determined as 7 nM at Nociceptin receptor [1] and 617 nM at Mu-type opioid receptor. The figures for the fold change (FC) in the assay filed under Homo sapiens [5], in the assay filed under Homo sapiens [6] and in the assay filed under Homo sapiens [7] were 75, 300 and 35, respectively.
Regarding `Fc1ccc2c(c1)[C@]1(CN2)C[C@H]2CC[C@@H](C1)N2C(c1ccccc1Cl)c1ccccc1Cl`, the Ki on Nociceptin receptor [1] is 39 nM; at Mu-type opioid receptor it was 1710 nM.
`CC(=O)NC[C@@]1(c2ccc(F)cc2)C[C@H]2CC[C@@H](C1)N2C(c1ccccc1Cl)c1ccccc1Cl`: the Ki amounted to 31 nM on Nociceptin receptor [1] and 2110 nM on Mu-type opioid receptor. Further, in the assay listed under Homo sapiens [5], the fold change (FC) turned out to be 68.
In turn, `Cc1cccnc1[C@]1(CN)C[C@H]2CC[C@@H](C1)N2C(c1ccccc1Cl)c1ccccc1Cl` came in with a Ki at Nociceptin receptor [1] of 50 nM.
By ED50 is commonly meant the dose at which the effect has come halfway, by size or by number of responders. For the molecule `CC(=O)NC[C@@]1(c2ccccc2)C[C@H]2CC[C@@H](C1)N2C(c1ccccc1Cl)c1ccccc1Cl`, the Ki came out at 20 nM at Nociceptin receptor [1] and 777 nM on Mu-type opioid receptor. In addition, the fold change (FC) in the assay filed under Homo sapiens [6] amounted to 300; in the assay filed under Homo sapiens [7], 32. In addition, the EC50 on Nociceptin receptor [2] stood at 269 nM. Besides, the Activity on Nociceptin receptor [3] stood at 122%. The ED50 in the assay listed under Cavia porcellus [8] is 0.19 mg/kg.
On Nociceptin receptor [1], `CC(=O)NC[C@@]1(c2ncccc2C)C[C@H]2CC[C@@H](C1)N2C(c1ccccc1Cl)c1ccccc1Cl` displayed a Ki of 173 nM.
At Nociceptin receptor [1], `CC(=O)NC[C@@]1(c2ccc(N3CCCCC3)cn2)C[C@H]2CC[C@@H](C1)N2C(c1ccccc1Cl)c1ccccc1Cl` returned a Ki of 99 nM.
For `CC(=O)NC[C@@]1(c2ccc(Br)cn2)C[C@H]2CC[C@@H](C1)N2C(c1ccccc1Cl)c1ccccc1Cl`, the Ki at Nociceptin receptor [1] was 27 nM; on Mu-type opioid receptor, 752 nM.
With `Fc1ccc(C[C@]2(CN3CCCC3)C[C@H]3CC[C@@H](C2)N3C(c2ccccc2Cl)c2ccccc2Cl)cc1`, the affinity at Nociceptin receptor [1] corresponds to a Ki of 58 nM.
Regarding `CC(=O)NC[C@@]1(c2ccccn2)C[C@H]2CC[C@@H](C1)N2C(c1ccccc1Cl)c1ccccc1Cl`, the Ki at Nociceptin receptor [1] was 5 nM; on Mu-type opioid receptor it was 374 nM. In the assay filed under Homo sapiens [5], the fold change (FC) is 75.
Turning to `Clc1ccccc1C(c1ccccc1Cl)N1[C@@H]2CC[C@H]1C[C@@](Cc1ccccc1)(CN1CCCC1)C2`, the Ki on Nociceptin receptor [1] turned out to be 116 nM. This lies in the sub-micromolar range.
On the same count and under the same terms, the figure for `NC[C@@]1(c2cccnc2)C[C@H]2CC[C@@H](C1)N2C(c1ccccc1Cl)c1ccccc1Cl` is 82 nM; for `CC(=O)NC[C@@]1(C2CCCCN2)C[C@H]2CC[C@@H](C1)N2C(c1ccccc1Cl)c1ccccc1Cl` (stereo not given in full) it is 27 nM.
On to `COc1cccc([C@]2(CN)C[C@H]3CC[C@@H](C2)N3C(c2ccccc2Cl)c2ccccc2Cl)n1`, for which the Ki came out at 11 nM on Nociceptin receptor [1] and 123 nM at Mu-type opioid receptor. Besides, the fold change (FC) in the assay listed under Homo sapiens [6] was found to be 300; in the assay listed under Homo sapiens [7] it was 36.
`O=C1CCCN1C[C@@]1(Cc2ccccc2)C[C@H]2CC[C@@H](C1)N2C(c1ccccc1Cl)c1ccccc1Cl` gave a Ki on Nociceptin receptor [1] of 336 nM.
The molecule `CN(C)C[C@@]1(Cc2ccccc2)C[C@H]2CC[C@@H](C1)N2C(c1ccccc1Cl)c1ccccc1Cl` showed a Ki on Nociceptin receptor [1] of 55 nM. Against the preceding molecule, the Ki is about 6.1-fold lower.
As to `NC[C@@]1(c2ccccc2)C[C@H]2CC[C@@H](C1)N2C(c1ccccc1Cl)c1ccccc1Cl`, the values for the Ki at Nociceptin receptor [1] and at Mu-type opioid receptor were 6 nM and 674 nM, respectively. In addition, the fold change (FC) in the assay listed under Homo sapiens [5] turned out to be 112; in the assay filed under Homo sapiens [6], 300; in the assay filed under Homo sapiens [7], 30.
Regarding `CC(=O)N(C)C[C@@]1(c2ccccc2)C[C@H]2CC[C@@H](C1)N2C(c1ccccc1Cl)c1ccccc1Cl`, the Ki worked out at 210 nM at Nociceptin receptor [1] and 2620 nM at Mu-type opioid receptor. Moreover, the fold change (FC) in the assay filed under Homo sapiens [5] is 13.
As to `NC[C@@]1(c2ncccc2CN2CCCCC2)C[C@H]2CC[C@@H](C1)N2C(c1ccccc1Cl)c1ccccc1Cl`, the affinity at Nociceptin receptor [1], expressed as Ki, was 245 nM.
Turning to `NC[C@@]1(Cc2ccc(F)cc2)C[C@H]2CC[C@@H](C1)N2C(c1ccccc1Cl)c1ccccc1Cl`, the Ki at Nociceptin receptor [1] came to 34 nM; on Mu-type opioid receptor, 1410 nM. The EC50 on Nociceptin receptor [2] amounted to 124 nM. For the same molecule, the Activity on Nociceptin receptor [9] was 87%.
In turn, `NC[C@@]1(c2cccc(F)n2)C[C@H]2CC[C@@H](C1)N2C(c1ccccc1Cl)c1ccccc1Cl` yielded an inhibitory constant (Ki) at Nociceptin receptor [1] of 29 nM.
`CN(C)C[C@@]1(c2ccccc2)C[C@H]2CC[C@@H](C1)N2C(c1ccccc1Cl)c1ccccc1Cl`: the results for the Ki on Nociceptin receptor [1] and at Mu-type opioid receptor were 17 nM and 1490 nM, respectively. Further, the values for the fold change (FC) in the assay listed under Homo sapiens [6] and in the assay filed under Homo sapiens [7] were 300 and 31, respectively. For the same molecule, the EC50 at Nociceptin receptor [2] came out at 483 nM. Also, the Activity on Nociceptin receptor [9] stood at 104%; in the assay on Cavia porcellus [4], 36%.
In the case of `NC[C@@]1(Cc2ccccc2)C[C@H]2CC[C@@H](C1)N2C(c1ccccc1Cl)c1ccccc1Cl`, the Ki at Nociceptin receptor [1] stood at 11 nM; on Mu-type opioid receptor, 1340 nM. For the same molecule, the fold change (FC) in the assay listed under Homo sapiens [5] came to 121; in the assay filed under Homo sapiens [6], 300; in the assay listed under Homo sapiens [7] it was 33.
Regarding `COc1ccc([C@]2(CNC(C)=O)C[C@H]3CC[C@@H](C2)N3C(c2ccccc2Cl)c2ccccc2Cl)cc1`, the Ki on Nociceptin receptor [1] turned out to be 118 nM; on Mu-type opioid receptor, 2410 nM.
Consider `CC(=O)NC[C@@]1(Cc2ccccc2)C[C@H]2CC[C@@H](C1)N2C(c1ccccc1Cl)c1ccccc1Cl`, for which the Ki on Nociceptin receptor [1] amounted to 12 nM; on Mu-type opioid receptor, 458 nM. The fold change (FC) in the assay filed under Homo sapiens [6] was 300; in the assay filed under Homo sapiens [7], 34.
As for `CCNC[C@@]1(c2ccccn2)C[C@H]2CC[C@@H](C1)N2C(c1ccccc1Cl)c1ccccc1Cl`, the figures for the Ki at Nociceptin receptor [1] and at Mu-type opioid receptor were 6 nM and 743 nM, respectively. In addition, in the assay filed under Homo sapiens [5], the fold change (FC) was 75.
